Results reported in ChEMBL document CHEMBL1124832, “Functionalized congener approach for the design of novel muscarinic agents. Synthesis and pharmacological evaluation of N-methyl-N-[4-(1-pyrrolidinyl)-2-butynyl] amides” (J Med Chem, 1990).

What was measured:
[1] = molecular target: T1, Muscarinic acetylcholine receptor M4 (Rattus norvegicus) (UniProt P08485); assay: Binding affinity at muscarinic acetylcholine receptor M4 from NG108-15 cell line in presence of [3H]-NMS; format: cell-based
T1 sequence (whole entry): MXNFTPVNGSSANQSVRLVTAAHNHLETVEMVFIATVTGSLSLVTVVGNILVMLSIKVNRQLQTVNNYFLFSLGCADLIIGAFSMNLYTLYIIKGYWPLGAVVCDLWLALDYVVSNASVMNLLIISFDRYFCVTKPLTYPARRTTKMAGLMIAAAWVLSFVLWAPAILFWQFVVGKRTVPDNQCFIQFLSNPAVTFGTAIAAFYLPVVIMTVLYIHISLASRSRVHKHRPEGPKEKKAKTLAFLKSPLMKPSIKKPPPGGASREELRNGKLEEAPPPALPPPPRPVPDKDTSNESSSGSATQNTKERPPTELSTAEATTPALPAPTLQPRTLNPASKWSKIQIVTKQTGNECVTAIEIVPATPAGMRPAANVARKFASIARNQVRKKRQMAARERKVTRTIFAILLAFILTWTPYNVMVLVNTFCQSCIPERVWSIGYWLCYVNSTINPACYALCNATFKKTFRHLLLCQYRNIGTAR
In short: (§1)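 Crude membranes from confluent cells, lysed in 2 mM Tris-HCl (pH 7.1)/1 mM EDTA, homogenized, spun at 50000 g and stored at -70 °C. Membranes (150-300 µg protein) incubated 90 min at 37 °C with 0.5 nM [3H]NMS and 100 µM compound in DMEM-Hepes, then filtered on GF/B. Nonspecific binding taken with 1 µM atropine. Reported as percent displacement; two or three trials in triplicate.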

[2] = molecular target: T1, Muscarinic acetylcholine receptor M4 (Rattus norvegicus); assay: Percent inhibition against muscarinic acetylcholine receptor M4 from NG108-15 cell line; format: cell-based; design: concentration or dose not given beside the values
In short: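 NG108-15 cells grown to 90% confluence and preincubated 10 min at 37 °C in 1 mM IBMX in DMEM-Hepes. Compound (100 µM final) and PGE1 (5 µM final) were added for 15 min at 37 °C. cAMP was extracted in 0.1 N HCl for 30 min at room temperature, lyophilized and measured by radioimmunoassay. Reported as percent inhibition versus no-compound control; three trials in triplicate.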

[3] = molecular target: Muscarinic acetylcholine receptor M3 (Homo sapiens) (UniProt P20309); assay: Percent increase in [3H]myo-inositol at muscarinic acetylcholine receptor M3 from SK-N-SH human neuroblastoma cells; format: cell-based; design: concentration or dose not given beside the values
Muscarinic acetylcholine receptor M3 (Homo sapiens), sequence (P20309 whole entry, looked up): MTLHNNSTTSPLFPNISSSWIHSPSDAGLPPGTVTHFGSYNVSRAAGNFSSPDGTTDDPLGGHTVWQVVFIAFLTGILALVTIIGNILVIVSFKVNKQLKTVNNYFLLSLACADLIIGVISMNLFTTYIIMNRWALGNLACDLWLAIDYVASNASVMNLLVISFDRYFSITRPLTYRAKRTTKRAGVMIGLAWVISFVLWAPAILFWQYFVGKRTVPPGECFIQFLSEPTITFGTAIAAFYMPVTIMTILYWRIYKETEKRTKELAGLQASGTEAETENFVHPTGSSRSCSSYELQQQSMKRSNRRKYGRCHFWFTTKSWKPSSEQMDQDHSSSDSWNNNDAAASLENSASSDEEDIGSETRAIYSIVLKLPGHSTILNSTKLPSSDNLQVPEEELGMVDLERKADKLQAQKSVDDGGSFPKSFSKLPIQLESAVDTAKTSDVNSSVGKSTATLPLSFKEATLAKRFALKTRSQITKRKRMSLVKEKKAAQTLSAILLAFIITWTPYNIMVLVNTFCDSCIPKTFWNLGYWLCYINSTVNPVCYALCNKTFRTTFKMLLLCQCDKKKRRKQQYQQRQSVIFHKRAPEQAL
In short: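 SK-N-SH cells grown in DMEM with 10% newborn calf serum and plated at 100000 cells/well. After 24 h they were labeled overnight with [3H]-myo-inositol (2 µCi/well). Cells were rinsed and preincubated 5 min at 37 °C in 10 mM LiCl DMEM-Hepes, then exposed to 100 µM final compound for 30 min at 37 °C. Reported as percent increase relative to oxotremorine M (100%); two or three trials in triplicate.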

[4] = molecular target: Muscarinic acetylcholine receptor M3 (Homo sapiens) (UniProt P20309); assay: Percent binding affinity at muscarinic acetylcholine receptor M3 from SK-N-SH human neuroblastoma cells in presence of [3H]NMS; format: cell-based; in short: as §1
[5] = molecular target: Muscarinic acetylcholine receptor; assay: Binding affinity was determined using [3H]-NMS for Muscarinic acetylcholine receptor in SK-N-SH neuroblastoma cells; format: cell-based, Homo sapiens
In short: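 SK-N-SH crude membranes from hypotonic lysis (2 mM Tris-HCl pH 7.1, 1 mM EDTA), 50000 g pellets. Competition used varied compound concentrations with 1 nM [3H]NMS in DMEM-Hepes, 60 min at 37°C, then GF/B filtration. Atropine defined nonspecific binding. Ki was obtained by Cheng-Prusoff from the [3H]NMS Kd (saturation, 10 min at 37°C). Means ± SEM of three determinations in duplicate.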

SK-N-SH = assay: Percent inhibition of stimulation of PI turnover of Oxotremorine M (100 uM) in SK-N-SH cells at 100 uM; format: functional, Homo sapiens

SMILES | Affinity [1] [%] | Activity [2] [%] | Activity [3] [%] | Affinity [4] [%] | Ki [5] [µM] | Inhibition (SK-N-SH) [%]
CN(CC#CCN1CCCC1)C(=O)CN | 23.5 | 26.1 | < 1 | 17.3 | – | –
CN(CC#CCN1CCCC1)C(=O)CCCCCCCN.O=C(O)C(F)(F)F.O=C(O)C(F)(F)F | 92.3 | < 1 | < 1 | 93.7 | 1.4 | –
CN(CC#CCN1CCCC1)C(=O)CCCN | 12.1 | 3.7 | < 1 | 20 | – | –
CN(CC#CCN1CCCC1)C(=O)CCCNC(=O)CN | 31 | < 1 | 7 | 47 | – | –
CN(CC#CCN1CCCC1)C(=O)CCC(=O)O | 0 | < 1 | < 1 | 6 | – | –
CN(CC#CCN1CCCC1)C(=O)CCN.O=C(O)C(F)(F)F.O=C(O)C(F)(F)F | 15.1 | 20.8 | < 1 | 18.1 | – | 20
CN(CC#CCN1CCCC1)C(=O)CCNC(=O)OC(C)(C)C | 36.3 | 12.5 | < 1 | 45.1 | – | –
CN(CC#CCN1CCCC1)C(=O)CCCCCNC(=O)CNC(=O)OC(C)(C)C | 52.3 | < 1 | 3 | 52.6 | – | –
CC(=O)N(C)C(C)C#CCN1CCCC1 (stereo unspecified) | 97 | 36 | < 1 | 99 | 0.33 | –
CC(=O)N(C)CC#CCN1CCCC1 | 79.6 | 63.2 | 48 | 88.8 | 4.96 | –
CN(CC#CCN1CCCC1)C(=O)CCCCCCN.O=C(O)C(F)(F)F.O=C(O)C(F)(F)F | 72.1 | 3 | < 1 | 81.9 | 6.7 | –
C[N+](C)(C)CC#CCN1CCCC1=O | 96.2 | 64.1 | 100 | 52.1 | – | –
CN(CC#CCN1CCCC1)C(=O)CCCNC(=O)CNC(=O)OC(C)(C)C | 24.4 | < 1 | < 1 | 37.5 | – | –
CN(CC#CCN1CCCC1)C(=O)CNC(=O)OC(C)(C)C | 32.6 | 7 | < 1 | 40 | – | –
CN(CC#CCN1CCCC1)C(=O)CCCCCNC(=O)CCN | 56.8 | < 1 | 7 | 70.5 | – | –
CC(=O)NCCCCCCCC(=O)N(C)CC#CCN1CCCC1 | 50.4 | < 1 | < 1 | 59.1 | – | –
CN(CC#CCN1CCCC1)C(=O)c1ccccc1 | 25 | < 1 | 8 | 40 | – | –
CC(=O)NCC(=O)N(C)CC#CCN1CCCC1 | 24 | 14.1 | 8 | 12.5 | – | –
COC(=O)CCC(=O)N(C)CC#CCN1CCCC1 | 7 | < 1 | < 1 | 28 | – | –
CN(CC#CCN1CCCC1)C(=O)c1cccc(Cl)c1 | 34 | < 1 | 4 | 55 | – | –

SMILES | Affinity [1] [%] | Activity [2] [%] | Activity [3] [%] | Affinity [4] [%] | Ki [5] [µM] | Inhibition (SK-N-SH) [%]
CN(CC#CCN1CCCC1)C(=O)CCCCCNC(=O)c1ccccc1 | 52.8 | < 1 | < 1 | 51.7 | – | –
CC(=O)NCCCCC(=O)N(C)CC#CCN1CCCC1 | 17.9 | 5.2 | < 1 | 29.4 | – | –
CN(CC#CCN1CCCC1)C(=O)CCCCNC(=O)OC(C)(C)C | 26.7 | 0.5 | 1 | 32.1 | – | –
CN(CC#CCN1CCCC1)C(=O)CCCCCCNC(=O)OC(C)(C)C.O=C(O)C(=O)O | 77.9 | < 1 | < 1 | 81.4 | 10.9 | –
CN(CC#CCN1CCCC1)C(=O)CCCNC(=O)CCNC(=O)OC(C)(C)C | 38.8 | < 1 | < 1 | 39.2 | – | –
CN(CC#CCN1CCCC1)C(=O)CCCNC(=O)OC(C)(C)C | 24.4 | 3.5 | < 1 | 32.1 | – | –
CC(=O)NCCC(=O)N(C)CC#CCN1CCCC1.O=C(O)C(=O)O | 67.7 | 10.2 | < 1 | 67.4 | – | 43
CC(=O)NCCCC(=O)N(C)CC#CCN1CCCC1 | 19.1 | 8 | 14 | 15.6 | – | –
CN(CC#CCN1CCCC1)C(=O)CCCCCNC(=O)CN | 57 | < 1 | < 1 | 65 | – | –
CN(CC#CCN1CCCC1)C(=O)CCCNC(=O)CCN | 29 | < 1 | 7 | 40.5 | – | –
CN(CC#CCN1CCCC1)C(=O)CCCCCCCNC(=O)OC(C)(C)C.O=C(O)C(=O)O | 89 | < 1 | < 1 | 92.1 | 4.9 | –
CN(CC#CCN1CCCC1)C(=O)CCCCN.O=C(O)C(F)(F)F.O=C(O)C(F)(F)F | 22.4 | 15.8 | < 1 | 34.4 | – | 44
CN(CC#CCN1CCCC1)C(=O)CCCNC(=O)c1ccccc1 | 27.7 | < 1 | < 1 | 30.3 | – | –
CN(CC#CCN1CCCC1)C(=O)CCCCCNC(=O)CCNC(=O)OC(C)(C)C | 57.3 | < 1 | < 1 | 59.1 | – | –
CC(=O)NCCCCCCC(=O)N(C)CC#CCN1CCCC1 | 20.4 | 6.9 | 1 | 24.6 | – | –
CN(CC#CCN1CCCC1)C(=O)CCCCCNC(=O)OC(C)(C)C | 31.9 | < 1 | < 1 | 39.1 | – | –
CN(CC#CCN1CCCC1)C(=O)CCC(=O)NCCN | 14 | < 1 | < 1 | 25 | – | –
CN(CC#CCN1CCCC1)C(=O)CCCCCN.O=C(O)C(F)(F)F.O=C(O)C(F)(F)F | 37.9 | 14.3 | < 1 | 55.9 | – | 47
CC(=O)NCCCCCC(=O)N(C)CC#CCN1CCCC1 | 22.7 | 3 | 1 | 17.4 | – | –
